# Where “and” joins values, the source holds several entries; their conditions need not be identical. Identical values can stand only once. Where no end group is shown, it is not given here. Cy5.5 = Cy5.5 fluorophore
# B1: KSP*-Cy5.5 (KSPNPRF peptide labeled with Cy5.5 via a GGGSK linker) (peptide)
# peptide: KSPNPRFGGGSK(Cy5.5)-NH2
# Tests used:
# p-AKT = assay: Western blot p-AKT, SKBR3 cells; type: cell-based, Human; conditions: 48 h
# Summary of the method: (§1)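 SKBR3 cells (McCoy's) in 6-well plates at ~60% confluence got unlabeled test peptide at 5 or 100 μM. A tyrosine kinase inhibitor positive control was used at 1–1000 nM, alongside 1% DMSO and untreated controls. Cells were harvested at 48 h for Western blot. Antibodies covered total HER2, AKT and ERK1/2, phospho-HER2 (Tyr1248), phospho-AKT (pS473), phospho-ERK1/2 and tubulin.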
# p-HER2 = assay: Western blot p-HER2, SKBR3 cells; type: cell-based, Human; conditions: 48 h
# Summary of the method: as §1
# p-ERK = assay: Western blot p-ERK, SKBR3 cells; type: cell-based, Human; conditions: 48 h
# Summary of the method: as §1
# Flo1-HER2 cells = assay: Confocal microscopy of FITC-labeled lead peptides with Flo1-HER2 cells; type: cell-based; conditions: 10 μM, 4 °C, 1 h, quadruplicate, data log base 2
# Summary of the method: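 Flo1-HER2 cells (DMEM + G418) and Q-hTERT control cells (Keratinocyte-SFM), ~7500 cells on coverslips, were grown to ~70% confluence and washed with cold PBS. They got 10 μM FITC-labeled peptide for 1 h at 4 °C, were washed 3×, fixed in ice-cold 4% PFA for 10 min and mounted with DAPI. Confocal imaging used a 63× oil objective, in quadruplicate.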
# [1] = test system: HER2 overexpressed by mouse colonic dysplasia; assay: Peptide immunofluorescence on mouse colonic adenoma sections; conditions: 2 μM, 10 min, RT, confocal
# Summary of the method: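 Serial 5-μm sections of formalin-fixed mouse colonic adenoma were incubated with 2 μM Cy5.5-labeled test or control peptide for 10 min at RT. Sections were washed 3× with PBS and mounted with DAPI for confocal imaging. Adjacent sections were H&E stained.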
# HER2 on SW480 cells = assay: Confocal fluorescence microscopy, SW480 cells; type: cell-based, Human; conditions: peptides 5 μM, 30 min, 4 °C
# Summary of the method: (§2)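 Cells were cultured at 37 °C, 5% CO2 with 10% FBS and 1% pen/strep: HT29 in McCoy's, SW480 in DMEM. After a PBS wash, cells got 5 μM Cy5.5-labeled test or control peptide for 30 min at 4 °C, were washed 3×, fixed in ice-cold 4% PFA for 10 min and mounted with DAPI. Imaging used Cy5.5 and DAPI filters. Intensities were quantified from 3 independent images.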
# HER2 on HT29 cells [2] = assay: Co-localization of peptide and anti-HER2 antibody binding, HT29 cells; type: cell-based, Human; conditions: KSP*-Cy5.5 5 μM, 1 h, 4 °C, then anti-HER2 and AF488 secondary
# Summary of the method: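 HT29 cells got 5 μM Cy5.5-labeled test peptide first (1 h, 4 °C), at under 10 μM to limit interference with antibody binding. Cells were washed, fixed in 4% PFA for 5 min, then stained with primary anti-HER2 and AF488 secondary. Co-localization was scored as Pearson's correlation coefficient.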
# HER2 on HT29 cells [3] = assay: Apparent association time constant by flow cytometry; type: binding, Human; conditions: 5 μM KSP*-Cy5.5, 4 °C, 0-60 min, from k = 0.14 min^−1
# HER2 on HT29 cells [4] = assay: Confocal fluorescence microscopy, HT29 cells; type: cell-based, Human; conditions: peptides 5 μM, 30 min, 4 °C
# Summary of the method: as §2
# [5] = test system: HER2 in colonic adenomas of CPC;Apc mice; assay: In vivo NIR endoscopic imaging of mouse colonic dysplasia, topical peptide; conditions: topical 100 μM, 1.5 mL
# Summary of the method: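 Cy5.5-labeled peptides, 100 μM in 1.5 mL, were delivered into the colon through the endoscope instrument channel and left 5 min. The colon was rinsed 3× with tap water before NIR imaging with a small animal endoscope. Imaging was repeated 2–3 days later with the control peptide. Target-to-background ratios came from mean ROI intensities.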
# HER2 on HT29 cells [6] = assay: siRNA knockdown of HER2, HT29 cells; type: cell-based, Human; conditions: HT29 siCL vs siHER2; confocal; average of 3 images
# Summary of the method: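 HT29 cells were seeded at 30% confluence in McCoy's 5A with 10% FBS and no antibiotics. Next day they were transfected with HER2-targeting siRNA or a nontargeting pool, and knockdown was confirmed by Western blot. Cy5.5-labeled test peptide and AF488 anti-HER2 binding were imaged confocally, with intensities quantified from 3 independent images.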
# [7] = test system: HER2 overexpressed by human proximal colonic neoplasia; assay: Peptide immunofluorescence on FFPE human proximal colon specimens; conditions: KSP*-Cy5.5 5 μM, 10 min, RT
# Summary of the method: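 FFPE 5-μm sections were deparaffinized, then antigen-retrieved in 10 mM sodium citrate, 0.05% Tween, pH 6.0, at boiling then sub-boiling for 15 min. They were blocked with protein serum for 15 min at RT and stained with 5 μM Cy5.5-labeled test peptide for 10 min at RT. After PBS washes, anti-HER2 was applied overnight at 4 °C. Mean intensity was read from three 20×20 μm² epithelial boxes per image, avoiding saturated regions. Analysis used log2 transform if needed, one-way ANOVA with Tukey comparisons, and Pearson's coefficient for co-localization.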
# [8] = test system: HER2 in colonic adenomas of CPC;Apc mice; assay: In vivo NIR endoscopic imaging of mouse colonic dysplasia, systemic peptide; conditions: n = 4, i.v. tail vein, 200 μL of 300 μM
# Summary of the method: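 Isoflurane-anaesthetized CPC;Apc mice received 200 μL of 300 μM Cy5.5-labeled test peptide via tail vein. NIR endoscopy was done before injection for baseline, then after injection until maximum signal. The adenoma-to-normal intensity ratio came from regions of interest at each time point.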
# dysplastic polyps = conditions: FITC-labeled, topical application, patients; cited from earlier work
# [9] = molecular target: Human epidermal growth factor receptor 2 (HER2), endogenous on human cells and tissue (human, UniProt P04626 23-1255); assay: flow cytometry on cells
# [10] = lapatinib 1, 25, 100, 1000 nM, concentration dependent
# [11] = human proximal colon FFPE, n = 30, mean ± sem
molecule,measurement,setting,value
"CS(=O)(=O)CCNCc1ccc(-c2ccc3ncnc(Nc4ccc(OCc5cccc(F)c5)c(Cl)c4)c3c2)o1 [lapatinib, reference compound]",Expression of p-AKT,p-AKT; [10],reduced expression
same,Expression of p-HER2,p-HER2; [10],reduced expression
same,Expression of p-ERK,p-ERK; [10],reduced expression
KSPNPRF,Mean fluorescence intensity (rank among top 5 peptides),Flo1-HER2 cells,highest mean fluorescence intensity
KSPNPRF [KSP*-Cy5.5],Staining of normal colon,[1],Minimal staining
same,Binding to cell surface,HER2 on SW480 cells,binds to the surface
same,"Co-localization with anti-HER2-AF488, Pearson's coefficient",HER2 on HT29 cells [2],0.74
same,"Apparent association time constant, as time",HER2 on HT29 cells [3],7.1 min and 7.14 min
same,Binding to cell surface,HER2 on HT29 cells [4],binds to the surface
same,NIR fluorescence at flat adenoma,[5],increased intensity with visible crypt-like structures
same,NIR fluorescence at polypoid adenoma,[5],increased intensity
same,Binding to siCL treated control cells compared to siHER2 knockdown cells,HER2 on HT29 cells [6],significantly greater
same,"Co-localization with anti-HER2-AF488, Pearson's correlation coefficient","[7]; human colonic dysplasia, then anti-HER2",0.50
same,"Mean fluorescence intensity, hyperplastic polyps","[7]; human proximal colon FFPE, n = 12, mean ± sem",0.12 ± 0.08
same,"Mean fluorescence intensity, sessile serrated adenomas","[7]; human proximal colon FFPE, n = 13, mean ± sem",6.07 ± 0.73
same,"Mean fluorescence intensity, normal",[7]; [11],2.72 ± 0.31
same,"Mean fluorescence intensity, sporadic adenomas",[7]; [11],11.9 ± 0.61
same,Time of peak T/B ratio (mean intensity),[8],100 min
KSPNPRF [KSP*],Phosphorylation of AKT (p-AKT),"p-AKT; KSP* 5 and 100 μM, pS473",no change
same,Phosphorylation of HER2 (p-HER2),"p-HER2; KSP* 5 and 100 μM, Tyr1248",no change
same,"Apparent association time constant, as time",HER2 on HT29 cells [3],7.1 min
same,Phosphorylation of ERK (p-ERK),p-ERK; KSP* 5 and 100 μM,no change
PPSNFKR [PPS*-Cy5.5],Staining of normal colon,[1],Minimal staining
same,Binding to cell surface,HER2 on SW480 cells,minimal binding
same,Binding to cell surface,HER2 on HT29 cells [4],minimal binding
same,NIR fluorescence at flat adenoma,[5],minimal signal
same,NIR fluorescence at polypoid adenoma,[5],minimal signal
VRPMPLQ,Binding in vivo on dysplastic polyps,dysplastic polyps,specific binding was validated
B1,Kd,[9],21 nM

# From PMC5384256 (Bioconjugate chemistry, 2015)
